The values that follow come from publication PMC7236545 (Journal of the American Chemical Society, 2020).

pIC50: −log10 of the molar value.

The assay deals with HCT116 (wild-type APC) cells. Description: Cell viability / toxicity in HCT116. It is filed as cell-based. To be noted: Homo sapiens, HCT-116, read-out: IC50 (viability / growth inhibition). A digest of the protocol: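 Dose-response toxicity assay of test compound on human HCT116 (APC wild-type) cells. Cells are kept in low-serum medium (0.2% FBS with growth factors), not fully defined medium. IC50 is the concentration that reduces cell viability by 50%.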

On to `CC[C@H](C)C(=O)O[C@H]1CCC=C2C=C[C@H](C)[C@H](CC[C@@H](O)C[C@@H](O)CC(=O)O)[C@H]21` [Compactin, compactin], for which the pIC50 was around 4.73.
